Results collected from several papers.
Lines come from different studies, so protocols differ.
Target: Serine/threonine-protein kinase Nek7 (NEK7, Homo sapiens, UniProt Q8TDX7)

| SMILES | test | system | setting | endpoint | value |
| --- | --- | --- | --- | --- | --- |
| CCN1CCN(Cc2ccc(NC(=O)c3ccc(C)c(Oc4ccnc5[nH]ccc45)c3)cc2C(F)(F)F)CC1 | target engagement in cells, inhibitor, chemoproteomics | A-375 | 5 µM | inhibition | 0.277% |
| CC(C)(O)[C@H]1CC[C@H](Nc2ccc3ncc(-c4cccc(C(F)(F)F)c4)n3n2)CC1 | enzyme activity, inhibitor |  | 1 µM | remaining activity | 93.6% |
| CO[C@@H](C)c1c(Nc2ccc([C@@H](N(C)C(=O)C3CCS(=O)(=O)CC3)C(F)(F)F)cc2)cnc2cc(Cl)nn12 | cell-free assay, competition with immobilised ligand |  | 1 µM | remaining binding | 91% |
| Cn1c2c(c3ccc(Cl)c(Cl)c31)C(C#N)C1(CCOCC1)NC2=O (stereo not shown) | thermal stability, DSF |  | 10 µM | ΔTm | -0.5 °C |
| CC(C)(C)c1nc2c(s1)c1nc(N)ncc1c1ccc(NS(=O)(=O)c3c(F)cccc3F)c(F)c12 | enzyme activity, inhibitor, radiometric |  | 1 µM | remaining activity | 27% |
| Cc1cc(NC(=O)c2cccc3cc(-c4cccc5[nH]nc(N)c45)ccc23)ccc1F | enzyme activity, inhibitor |  | 0.1 µM | activity vs control | 96% |
| c1ccc(CNc2nc(N3CCOc4ccccc43)nc3c2CCCC3)cc1 | target engagement in cells, inhibitor, chemoproteomics |  | 20 mM | inhibition | -6% |
| CNC(=O)c1cc(Oc2ccc(NC(=O)Nc3ccc(Cl)c(C(F)(F)F)c3)cc2)ccn1 | enzyme activity, inhibitor |  | 0.3 µM | inhibition | -9% |
| O=C1Nc2ccc(Cl)cc2C1=Cc1cc(Cl)c(O)c(Cl)c1 | cell-free assay |  | 0.5 µM | remaining signal | 100% |
| Cc1ccc(Nc2nccc(N(C)c3ccc4c(C)n(C)nc4c3)n2)cc1S(N)(=O)=O | enzyme activity, inhibitor |  | 10 µM | inhibition | -6% |
| C[C@@]1(Cc2ccc(C#N)cc2)C(=O)N(c2cc(Cl)cc(Cl)c2)c2ncc(C(=O)NC3(c4nc(C5CCC5)no4)CC3)n21 | cell-free assay, competition with immobilised ligand |  | 1 µM | remaining binding | 100% |
| CN1CC(Oc2cnc(C#N)cc2-c2ccn3nc(NC(=O)C4CC4)cc3c2)C1 | enzyme activity, inhibitor |  | 1 µM | inhibition | 0% |
| COc1cccc2c(NCc3ccccc3)nc(-n3c(N)nc4ccccc43)nc12 | target engagement in cells, inhibitor, chemoproteomics |  | 20 mM | inhibition | -1% |
| O=C(Nc1cnn(-c2csc(C(=O)NC3COC3)c2)c1)Nc1ccccc1Cl | enzyme activity, inhibitor |  | 5 µM | remaining activity | 102% |
| CN1CCC2(CC1)NC(=O)c1c(c3ccc(Cl)c(Cl)c3n1C)C2C#N (racemic) | thermal stability, DSF |  | 10 µM | ΔTm | -0.4 °C |
| Nc1ncnc2occ(-c3ccc(NC(=O)Nc4cc(C(F)(F)F)ccc4F)cc3)c12 | cell-free assay, inhibitor |  | 20 µM | remaining signal | 4% |

| SMILES | test | system | setting | endpoint | value |
| --- | --- | --- | --- | --- | --- |
| CC(C)(O)c1cncc(-c2nc3ccc(F)cc3n2C2CC2)c1 | cell-free assay, competition with immobilised ligand |  | 1 µM | remaining binding | 100% |
| Cc1sc(C(=O)NC2COC2)cc1-n1cc(NC(=O)Nc2c(F)cccc2Cl)cn1 | enzyme activity, inhibitor |  | 10 µM | remaining activity | 100% |
| Cn1c2c(c3ccc(Cl)c(Cl)c31)C(C#N)C(C)(C)NC2=O (stereo not shown) | thermal stability, DSF |  | 10 µM | ΔTm | -0.6 °C |
| O=C1NC(=O)c2cc(Nc3ccc(F)cc3)c(Nc3ccc(F)cc3)cc21 | cell-free assay |  | 0.5 µM | remaining signal | 103% |
| CCCOc1ccc(OC)c(F)c1C(=O)c1ccc(C(=O)N[C@@H]2CNC[C@H]2NC(=O)c2ccc3[nH]ncc3c2)cc1 | enzyme activity, inhibitor |  | 10 µM | remaining activity | 96% |
| O=C(O)[C@H]1[C@H](Cn2nnc3ccccc3c2=O)CC[C@@H]1C(=O)c1ccc(OCCC2CCOCC2)cc1 | cell-free assay, competition with immobilised ligand |  | 1 µM | remaining binding | 100% |
| CCN(CC)CCNC(=O)c1c(C)[nH]c(/C=C2\C(=O)Nc3ccc(F)cc32)c1C | enzyme activity, inhibitor |  | 0.3 µM | inhibition | -8% |
| CCCCN(CCCC)C(=O)CN1C[C@H](c2cc(OC)c3c(c2)OCO3)[C@@H](C(=O)O)[C@@H]1CC(C)(C)CCC | cell-free assay, competition with immobilised ligand |  | 1 µM | remaining binding | 100% |
| N#CCCc1ccc2c(c1)-c1[nH]c3ccc([N+](=O)[O-])cc3c1CC(=O)N2 | cell-free assay |  | 0.5 µM | remaining signal | 87.4% |
| CCOC(=O)c1cc2cc(-c3cc(C(=O)NCc4ccc(C(=O)O)cc4)nn3C)ccc2[nH]1 | cell-free assay, competition with immobilised ligand |  | 0.1 µM | remaining binding | 100% |
| Cn1c2c(c3ccc(Cl)c(Cl)c31)C(C#N)C1(CCCC1)NC2=O (stereo not shown) | thermal stability, DSF |  | 10 µM | ΔTm | 0 °C |
| Cc1noc([C@H]2C[C@@H](c3ccc(C(F)(F)F)cc3)CN(C(=O)N3CCS(=O)(=O)C3)C2)n1 | cell-free assay, competition with immobilised ligand |  | 1 µM | remaining binding | 100% |
| CCOc1cc(-c2nncn2C)ccc1Nc1ncc2cc(C)nc(NCC(C)(C)C)c2n1 | enzyme activity, inhibitor, FRET |  | 1 µM | inhibition | < 15% |
| Cc1c[nH]c2nccc(Oc3c(F)cc(Nc4cc(Cl)nc(N)n4)cc3F)c12 | cell-free assay, competition with immobilised ligand |  | 0.1 µM | remaining binding | 100% |
| N#CC1c2c([nH]c3c(Cl)c(Cl)ccc23)C(=O)NC12CCCCC2 (racemic) | thermal stability, DSF |  | 10 µM | ΔTm | 0.2 °C |
